Results as given in ChEMBL document CHEMBL4043208, “Small molecule inhibitors of bacterial transcription complex formation” (2017).

How the values were obtained:
Bacillus subtilis = assay: Growth inhibition of Bacillus subtilis 168 at 0.2 mM measured every 10 mins over 16 hrs relative to control; format: functional; details: subsp. subtilis str. 168, read-out: GI
Procedure, shortened: (§1)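 Cultures grown with compound at 0.2 mM; growth expressed as a percentage of the untreated positive control (growth without inhibitor, taken as 100%). B. subtilis (Gram-positive) and E. coli (Gram-negative) assayed in parallel.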

Escherichia coli = assay: Growth inhibition of Escherichia coli DH5[alpha] at 0.2 mM measured every 10 mins over 16 hrs relative to control; format: functional; details: read-out: GI; procedure, shortened: as §1
[1] = test system: Bacillus subtilis subsp. subtilis str. 168; assay: Inhibition of Bacillus subtilis 168 RNA polymerase subunit beta' CH region interaction with full length sigmaA at 15 uM by ELISA relative to control
Procedure, shortened: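 ELISA measuring binding of B. subtilis σA to the β'-CH region of core RNAP with compound at 15 μM. Signal expressed as a percentage of the positive control (σA–β'-CH interaction without inhibitor, set at 100%).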

Row | Structure (SMILES) | inhibition of growth at 200 µM (Bacillus subtilis) [%] | inhibition of growth at 200 µM (Escherichia coli) [%] | inhibition [1] [%]
1 | COc1cc(OC)c2cc(C(=O)O)[nH]c2c1C=C1C(=O)NC(=O)NC1=O | 0 | 0 | 28
2 | COc1cc(OC)c2c(-c3ccc(Cl)cc3)c[nH]c2c1C=C1C(=O)NC(=O)NC1=O | 41 | 30 | 15
3 | COc1cc(OC)c2c(-c3ccc(Cl)cc3)c[nH]c2c1/C=C1\SC(=S)NC1=O | 0 | 15 | 21
4 | C=CCN1C(=O)/C(=C/c2c(OC)cc(OC)c3cc(C(=O)OCc4ccccc4)[nH]c23)SC1=S | 6 | 28 | 63
5 | COc1cc(OC)c2c(-c3ccccc3)c[nH]c2c1C=C1C(=O)NC(=O)NC1=O | 83 | 0 | 45
6 | C=CCN1C(=O)/C(=C/c2c(OC)cc(OC)c3c(-c4ccccc4)c[nH]c23)SC1=S | 44 | 66 | 0
7 | C=CCN1C(=O)/C(=C/c2c(OC)cc(OC)c3cc(C(=O)O)[nH]c23)SC1=S | 21 | 30 | 74
8 | COc1cc(OC)c2c(-c3ccc(Cl)cc3)c[nH]c2c1C=C1C(=O)NC(=S)NC1=O | 0 | 24 | 14
9 | C=CCN1C(=O)/C(=C/c2c(OC)cc(OC)c3c(-c4ccc(Cl)cc4)c[nH]c23)SC1=S | 8 | 14 | 34
10 | COC(=O)c1cc2c(OC)cc(OC)c(C=C3C(=O)NC(=S)NC3=O)c2[nH]1 | 91 | 57 | 17
11 | COC(=O)c1cc2c(OC)cc(OC)c(C=C3C(=O)NC(=O)NC3=O)c2[nH]1 | 89 | 20 | 28
12 | COc1cc(OC)c2cc(C(=O)O)[nH]c2c1C=C1C(=O)NC(=S)NC1=O | 0 | 0 | 71
13 | COc1cc(OC)c2cc(C(=O)O)[nH]c2c1/C=C1\SC(=S)NC1=O | 0 | 26 | 36
14 | COc1cc(OC)c2c(-c3ccccc3)c[nH]c2c1/C=C1\SC(=S)NC1=O | 44 | 45 | 17
15 | COc1cc(OC)c2c(-c3ccccc3)c[nH]c2c1C=C1C(=O)NC(=S)NC1=O | 0 | 0 | 14
16 | COC(=O)c1cc2c(OC)cc(OC)c(/C=C3\SC(=S)NC3=O)c2[nH]1 | 45 | 28 | 3
17 | C=CCN1C(=O)/C(=C/c2c(OC)cc(OC)c3cc(C(=O)OC)[nH]c23)SC1=S | 22 | 79 | 46
